Experimental data: ChEMBL document CHEMBL4715799, “An N,N-Bis(benzimidazolylpicolinoyl)piperazine (BT-11): A Novel Lanthionine Synthetase C-Like 2-Based Therapeutic for Inflammatory Bowel Disease” (J Med Chem, 2016)
The source made the active and inactive calls. No cut-off for these calls is given here.

Columns and labels:
[1] = Tmax in rat plasma at 80 mg/kg, po by LC-MS/MS analysis; format: ADME, organism-based
Outline: (§1)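 Healthy rats given a single 80 mg/kg oral dose; plasma sampled over 0.5−48 h for pharmacokinetic parameters.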

Mus musculus [2] = experiment: Antiinflammatory activity in C57BL/6J mouse model of DSS-induced colitis assessed as upregulation of colonic LANCL2 mRNA expression at 8 mg/kg, po administered as single dose via gavage measured after 3 days by qRT-PCR analysis; format: functional, organism-based; settings: time 3.0 day
Outline: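 DSS colitis mice given 8 mg/kg/d orally versus vehicle; colon sampled on day 3 after treatment. Colonic LANCL2 mRNA measured by SYBR green real-time qPCR from 1 μg total RNA, quantified against amplicon standard curves.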

Mus musculus [3] = experiment: Antiinflammatory activity in C57BL/6J mouse model of DSS-induced colitis assessed as upregulation of colonic LANCL2 mRNA expression at 8 mg/kg, po administered as single dose via gavage measured 3 days post DSS challenge by qRT-PCR analysis
Mus musculus [4] = experiment: Antiinflammatory activity in C57BL/6J mouse model of DSS-induced colitis assessed as reduction of TNF-alpha positive cells at 8 mg/kg, po administered as single dose via gavage measured 7 days post DSS challenge by immunostaining based flow cytometric analysis; format: functional, organism-based
Mus musculus [5] = experiment: Antiinflammatory activity in LANCL2-/- C57BL/6J mouse model of DSS-induced colitis assessed as reduction in leukocyte infiltration of gut mucosa at 8 mg/kg, po administered […] via gavage measured 7 days post DSS challenge by H and E staining based histopathological analysis; format: functional, organism-based
Outline: (§2)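 Colitis induced in C57BL/6J or LANCL2−/− mice with DSS in drinking water. Compound given at 8 mg/kg/d by daily orogastric gavage from day 0 of the DSS challenge. Assessed at day 7 by disease activity index and by histopathology of colon: formalin-fixed, paraffin 5 μm sections, H&E, scored for leukocytic infiltration, epithelial erosion, mucosal thickening.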

Mus musculus [6] = experiment: Antiinflammatory activity in C57BL/6J mouse model of DSS-induced colitis assessed as improvement in disease activity at 8 mg/kg, po administered as […] via gavage measured 7 days post DSS challenge; format: functional, organism-based; outline: as §2
[7] = Drug concentration in rat colon at 80 mg/kg, po by LC-MS/MS analysis; format: ADME, organism-based; settings: in vivo
Mus musculus [8] = experiment: Antiinflammatory activity in LANCL2-/- C57BL/6J mouse model of DSS-induced colitis assessed as reduction of MCP1 positive cells at 8 mg/kg, po […] via gavage measured 7 days post DSS challenge by immunostaining based flow cytometric analysis; format: functional, organism-based
Outline: (§3)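 DSS colitis in WT or LANCL2−/− mice; 8 mg/kg/d by daily gavage from day 0, analysed at day 7. Colonic cells (4−6 × 10^5) surface-stained 20 min with fluorochrome-conjugated antibodies, then fixed, permeabilized, Fc-blocked and stained intracellularly. Stored fixed at 4 °C in the dark. Flow cytometry with live-cell then single-cell gating.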

Mus musculus [9] = species on record: Mus musculus; experiment: Antiinflammatory activity in C57BL/6J mouse model of DSS-induced colitis assessed as decrease in TNF-alpha gene expression at […] measured 7 days post DSS challenge by qRT-PCR analysis; format: functional, organism-based
Mus musculus [10] = experiment: Antiinflammatory activity in C57BL/6J mouse model of DSS-induced colitis assessed as reduction of MHCII+ CD11c+ […] at 8 mg/kg, po administered as single dose via gavage measured 7 days post DSS challenge by immunostaining based flow cytometric analysis; format: functional, organism-based
[11] = Elimination rate constant in rat at 80 mg/kg, po; format: ADME, organism-based; settings: in vivo; outline: as §1
Mus musculus [12] = experiment: Antiinflammatory activity in C57BL/6J mouse model of DSS-induced colitis assessed as increase in IL-10 gene expression at 8 mg/kg, po administered as single dose via gavage measured 7 days post DSS challenge by qRT-PCR analysis; format: functional, organism-based
[13] = Cmax in rat at 500 mg/kg, po by LC-MS/MS analysis by LC-MS/MS analysis; format: ADME, organism-based; design: route oral, dose 500 mg/kg; settings: in vivo
Mus musculus [14] = experiment: Antiinflammatory activity in C57BL/6J mouse model of DSS-induced colitis assessed as upregulation of IL-10 secretion at 8 mg/kg, po administered as […] via gavage measured 7 days post DSS challenge by immunostaining based flow cytometric analysis; format: functional, organism-based; outline: as §3
Mus musculus [15] = experiment: Antiinflammatory activity in LANCL2-/- C57BL/6J mouse model of DSS-induced colitis assessed as upregulation of IL-10 secretion at 8 mg/kg, po administered as single dose via gavage measured 7 days post DSS challenge by immunostaining based flow cytometric analysis; format: functional, organism-based
Mus musculus [16] = experiment: Antiinflammatory activity in C57BL/6J mouse model of DSS-induced colitis assessed as reduction of MCP1 positive cells at 8 mg/kg, po administered as single dose via gavage measured 7 days post DSS challenge by immunostaining based flow cytometric analysis; format: functional, organism-based
Mus musculus [17] = experiment: Antiinflammatory activity in LANCL2-/- C57BL/6J mouse model of DSS-induced colitis assessed as reduction of MHCII+ CD11c+ […] at 8 mg/kg, po […] via gavage measured 7 days post DSS challenge by immunostaining based flow cytometric analysis; format: functional, organism-based; outline: as §3
Mus musculus [18] = experiment: Antiinflammatory activity in LANCL2-/- C57BL/6J mouse model of DSS-induced colitis assessed as reduction of TNF-alpha positive cells at 8 mg/kg, po administered as single dose via gavage measured 7 days post DSS challenge by immunostaining based flow cytometric analysis; format: functional, organism-based
[19] = Half-life in rat at 80 mg/kg, po by LC-MS/MS analysis; settings: in vivo
Splenocyte = experiment: Induction of intracellular cAMP production in LANCL2-/- C57BL/6J mouse splenocytes at 1.25 to 10 uM incubated for 20 hrs followed by redosing for 10 mins measured by EIA; format: functional, tissue-based; settings: dose 1.25-10 µM, time 1210.0 min
Outline: (§4)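 Splenocytes from male WT or LANCL2−/− C57BL/6J mice over 8 weeks, stimulated on plates precoated with anti-CD28 (1 μg/mL) and anti-CD3 (5 μg/mL). Compound in cRPMI at 0, 1.25, 2.5, 5, 10 μM, four replicates, plus unstimulated controls. After 20 h, a second 10 min treatment at the same concentrations. Cells washed, lysed in 0.1 M HCl, intracellular cAMP read by direct EIA.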

[20] = Cmax in rat plasma at 80 mg/kg, po measured at 1 hr by LC-MS/MS analysis; format: ADME, organism-based; design: route oral, dose 80 mg/kg, time 1 hrs; outline: as §1
Mus musculus [21] = experiment: Antiinflammatory activity in LANCL2-/- C57BL/6J mouse model of DSS-induced colitis at 8 mg/kg, po administered as single dose via gavage measured 7 days DSS challenge; format: functional, organism-based
Mus musculus [22] = experiment: Antiinflammatory activity in C57BL/6J mouse model of DSS-induced colitis assessed as reduction in colonic lesion at 8 mg/kg, po administered as single dose via gavage measured 7 days post DSS challenge; format: functional, organism-based
[23] = biological target: T1, LanC-like protein 2 (Mus musculus) (UniProt Q9JJK2); experiment: Activation of wild-type LANCL2 in C57BL/6J mouse splenocytes assessed as increase in intracellular cAMP production incubated for 20 hrs followed by compound redosing for 10 mins measured by EIA; format: cell-based; settings: Splenocyte, filed as activator, dose 1.25-10 µM, time 1210.0 min; outline: as §4
T1 sequence (whole entry): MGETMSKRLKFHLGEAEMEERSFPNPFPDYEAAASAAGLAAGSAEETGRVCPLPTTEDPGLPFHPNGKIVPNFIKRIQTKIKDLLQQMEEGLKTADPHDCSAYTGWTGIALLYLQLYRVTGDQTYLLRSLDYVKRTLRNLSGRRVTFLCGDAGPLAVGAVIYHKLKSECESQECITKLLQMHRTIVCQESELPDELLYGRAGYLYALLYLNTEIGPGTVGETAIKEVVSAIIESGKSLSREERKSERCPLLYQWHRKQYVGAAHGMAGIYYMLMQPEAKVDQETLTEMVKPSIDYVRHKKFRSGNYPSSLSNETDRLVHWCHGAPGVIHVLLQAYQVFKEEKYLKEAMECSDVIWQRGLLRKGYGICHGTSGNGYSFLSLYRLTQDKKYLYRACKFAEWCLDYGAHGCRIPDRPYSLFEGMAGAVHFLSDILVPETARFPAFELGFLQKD

[24] = Tmax in rat at 500 mg/kg, po by LC-MS/MS analysis; format: ADME, organism-based; settings: in vivo
[25] = Apparent volume of distribution in rat at 80 mg/kg, po by LC-MS/MS analysis; format: ADME, organism-based; settings: in vivo; outline: as §1

Tmax [1]: 1 h | Drug uptake [7]: Active | Kel [11]: 0.225 h⁻¹ | Cmax [13]: 17 ng/mL | half-life [19]: 3.1 h | Cmax [20]: 28 ng/mL | Activity [23]: Dose-dependent effect | Tmax [24]: 4 h | Vz [25]: 3.38 L/kg
Structure (SMILES): O=C(c1cccc(-c2nc3ccccc3[nH]2)n1)N1CCN(C(=O)c2cccc(-c3nc4ccccc4[nH]3)n2)CC1 [OMILANCOR]
Activity (Mus musculus [2]): Active | Activity (Mus musculus [3]): Active | Activity (Mus musculus [4]): Active | Activity (Mus musculus [5]): inactive | Activity (Mus musculus [6]): Active | Activity (Mus musculus [8]): inactive | Activity (Mus musculus [9]): Active | Activity (Mus musculus [10]): Active | Activity (Mus musculus [12]): Active | Activity (Mus musculus [14]): Active | Activity (Mus musculus [15]): inactive | Activity (Mus musculus [16]): Active | Activity (Mus musculus [17]): inactive | Activity (Mus musculus [18]): inactive | Activity (Splenocyte): inactive | Activity (Mus musculus [21]): inactive | Activity (Mus musculus [22]): Active
